Experimental data from ChEMBL document CHEMBL2429830, “Antimycobacterial labdane diterpenes from Leucas stelligera” (J Nat Prod, 2013).
Converted amounts (≈) assume the structure as drawn. The source made the active and inactive calls. The rule behind the calls is not given here.

Tests used:
Escherichia coli [1] = assay: Antibacterial activity against Escherichia coli DH5[alpha] assessed as growth inhibition after 6 hrs; assay type: functional
[2] = tested on: Mycolicibacterium smegmatis; assay: Antimycobacterial activity against Mycobacterium smegmatis MC2 155 assessed as inhibition of cell viability measured on day 3 by XTT assay in presence of menadione; assay type: functional; details: str. MC2 155, 72 h
Outline: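 M. smegmatis mc2 155 in microplate wells; on day 3, OD470 read as blank, then XTT (200 μM) added, shaken 1 min and held 20 min at 37 °C. Menadione (60 μM) was then added, mixed 1 min and held another 20 min at 37 °C before the final OD470 reading.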

[3] = tested on: Mycobacterium tuberculosis; assay: Antimycobacterial activity against Mycobacterium tuberculosis H37Ra assessed as inhibition of cell viability at 100 ug/mL measured on day 8 by XTT assay in presence of menadione; assay type: functional, organism-based
Outline: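 M. tuberculosis H37Ra (ATCC 25177) grown aerobically to log phase in M. pheli medium at 37 °C, 150 rpm, then sonicated 2 min. About 10^5 cells/mL, 250 μL per well, exposed to DMSO-dissolved samples at 100 μg/mL and incubated at 37 °C in a CO2 incubator. Day 8 read-out: OD470 blank, XTT 200 μM for 20 min, menadione 60 μM for 40 min, then OD470.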

HepG2 [4] = assay: Cytotoxicity against human HepG2 cells assessed as growth inhibition after 120 hrs by MTT assay; assay type: functional; details: HepG2, 120 h
Outline: (§1)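 MTT (10 μL of 5 mg/mL) added for 1 h at 37 °C. Formazan dissolved in 2-propanol for 4 h, read at 490 nm against cell-free blank. DMSO-carrier wells taken as 100% growth.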

THP-1 [5] = assay: Cytotoxicity against human THP1 cells assessed as growth inhibition after 72 hrs by MTT assay; assay type: functional; details: THP-1, 72 h
Outline: (§2)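 Viability by MTT (1 h, 37 °C), formazan taken up in 2-propanol 4 h, absorbance 490 nm against cell-free blank. Medium with matching DMSO served as 100% growth.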

HepG2 [6] = assay: Cytotoxicity against human HepG2 cells assessed as growth inhibition at 100 ug/mL after 120 hrs by MTT assay relative to control; assay type: functional; details: HepG2, 120 h, read-out: GI; outline: as §1
THP-1 [7] = assay: Cytotoxicity against human THP1 cells assessed as growth inhibition at 100 ug/mL after 72 hrs by MTT assay relative to control; assay type: functional; details: THP-1, 72 h, read-out: GI; outline: as §2
MCF7 [8] = assay: Cytotoxicity against human MCF7 cells assessed as growth inhibition at 100 ug/mL after 192 hrs by MTT assay relative to control; assay type: functional; details: MCF7, 192 h, read-out: GI
Outline: (§3)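 MCF-7 cells at ~10^5 cells/mL, 24 h adherence at 37 °C. MTT read-out: 1 h with MTT at 37 °C, then 2-propanol solubilization for 4 h, OD 490 nm versus cell-free wells. Growth expressed relative to DMSO-only controls (100%).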

MCF7 [9] = assay: Cytotoxicity against human MCF7 cells assessed as growth inhibition after 192 hrs by MTT assay; assay type: functional; details: MCF7, 192 h
Outline: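 MCF-7 cells at ~10^5 cells/mL, 24 h adherence at 37 °C. […] MTT read-out: 1 h with MTT at 37 °C, then 2-propanol solubilization for 4 h, OD 490 nm versus cell-free wells. Growth expressed relative to DMSO-only controls (100%).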

HepG2 [10] = assay: Cytotoxicity against human HepG2 cells assessed as growth inhibition at IC90 after 120 hrs by MTT assay relative to control; assay type: functional; outline: as §1
THP-1 [11] = assay: Cytotoxicity against human THP1 cells assessed as growth inhibition at IC90 after 72 hrs by MTT assay relative to control; assay type: functional; outline: as §2
Escherichia coli [12] = assay: Antibacterial activity against Escherichia coli DH5[alpha] assessed as growth inhibition at IC90 after 6 hrs relative to control; assay type: functional
MCF7 [13] = assay: Cytotoxicity against human MCF7 cells assessed as growth inhibition at IC90 after 192 hrs by MTT assay relative to control; assay type: functional; outline: as §3
[14] = tested on: Mycolicibacterium smegmatis; assay: Antimycobacterial activity against Mycobacterium smegmatis MC2 155 assessed as inhibition of cell viability at IC90 measured on day 3 by XTT assay in presence of menadione relative to control; assay type: functional, str. MC2 155
[15] = tested on: Mycobacterium tuberculosis; assay: Antimycobacterial activity against Mycobacterium tuberculosis H37Ra assessed as inhibition of cell viability measured on day 8 by XTT assay in presence of menadione; assay type: functional, organism-based; details: 192 h
Outline: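 H37Ra log-phase culture grown in M. pheli medium at 37 °C, sonicated, then seeded at about 10^5 cells/mL. Serial dilutions of DMSO-dissolved samples were tested, with isoniazid as positive control, at 37 °C in a CO2 incubator for 8 days. Viability was read by XTT (200 μM, 20 min) then menadione (60 μM, 40 min), OD470. IC50 and IC90 came from dose-response curves.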

Question: What does the source list for CO[C@H]1/C=C/O[C@@]2(C)Oc3c(C)c(O)c4c(O)c(c(/C=N/N5CCN(C)CC5)c(O)c4c3C2=O)NC(=O)/C(C)=C\C=C\[C@H](C)[C@H](O)[C@@H](C)[C@@H](O)[C@@H](C)[C@H](OC(C)=O)[C@@H]1C [RIFAMPIN]?
Answer: IC90 (Escherichia coli [1]): 0.5 mg/L (≈ 0.608 µM); IC90 [2]: 0.2 mg/L

Question: COc1cc(O)c2c(=O)cc(-c3ccc(O)c(OC)c3)oc2c1 was tested. Which inhibition [3] did it give?
Answer: inactive

Question: For CC(=O)O[C@H]1C(=O)[C@@]2(C)[C@H]([C@H](OC(=O)c3ccccc3)[C@]3(O)C[C@H](OC(=O)[C@H](O)[C@@H](NC(=O)c4ccccc4)c4ccccc4)C(C)=C1C3(C)C)[C@]1(OC(C)=O)CO[C@@H]1C[C@@H]2O [PACLITAXEL], which IC90 (HepG2 [4]) is on record?
Answer: 78.9 mg/L (≈ 92.4 µM)

Question: What about the IC90 (THP-1 [5]) of the same molecule?
Answer: 98.6 mg/L (≈ 115 µM)

Question: And the inhibition of growth at 100 µg/mL (HepG2 [6])?
Answer: 87.9%

Question: And the inhibition of growth at 100 µg/mL (THP-1 [7])?
Answer: 82.5%

Question: And the inhibition of growth at 100 µg/mL (MCF7 [8])?
Answer: 86.7%

Question: And the IC90 (MCF7 [9])?
Answer: 107 mg/L (≈ 125 µM)

Question: Which “growth inhibition (GI)” value (HepG2 [10]) does the source give for C[C@@H]1CC[C@H]2C(C)(C)CCC[C@]2(C)[C@@]12CC[C@]1(CO[C@H](O)C1)O2 here?
Answer: 6.92%

Question: And the “growth inhibition (GI)” value (THP-1 [11])?
Answer: 8.18%

Question: And the “growth inhibition (GI)” value (Escherichia coli [12])?
Answer: 23.15%

Question: And the “growth inhibition (GI)” value (MCF7 [13])?
Answer: 28.98%

Question: What about the inhibition of growth at 100 µg/mL (HepG2 [6]) of the same molecule?
Answer: 14.4%

Question: What about the “inhibition (INH)” value [14] of the same molecule?
Answer: 47.83%

Question: And the inhibition of growth at 100 µg/mL (THP-1 [7])?
Answer: 21.7%

Question: What about the IC50 [15] of the same molecule?
Answer: 5.55 mg/L

Question: And the IC90 [15]?
Answer: 14.9 mg/L

Question: What about the inhibition of growth at 100 µg/mL (MCF7 [8]) of the same molecule?
Answer: 42.4%

Question: How did the IC90 [15] turn out when NNC(=O)c1ccncc1 [ISONIAZID] was run?
Answer: 0.055 mg/L

Question: Which inhibition of growth at 100 µg/mL (THP-1 [7]) does the source give for C=C[C@](C)(O)CC[C@@H]1[C@@]2(C)CCCC(C)(C)[C@H]2CC[C@@]1(C)O here?
Answer: 96.4%

Question: What about the IC50 [15] of the same molecule?
Answer: 5.95 mg/L

Question: Which “growth inhibition (GI)” value (HepG2 [10]) does the source give for C[C@@H]1CC[C@H]2C(C)(C)CCC[C@]2(C)[C@@]1(O)CC/C(=C/CO)CO here?
Answer: 21.48%

Question: And the “growth inhibition (GI)” value (THP-1 [11])?
Answer: 9.07%

Question: And the “growth inhibition (GI)” value (Escherichia coli [12])?
Answer: 11.47%

Question: What about the “growth inhibition (GI)” value (MCF7 [13]) of the same molecule?
Answer: 3.54%

Question: And the inhibition of growth at 100 µg/mL (HepG2 [6])?
Answer: 21.5%

Question: What about the “inhibition (INH)” value [14] of the same molecule?
Answer: 30.57%

Question: And the inhibition of growth at 100 µg/mL (THP-1 [7])?
Answer: 9.07%

Question: And the IC50 [15]?
Answer: 9.8 mg/L

Question: And the inhibition of growth at 100 µg/mL (MCF7 [8])?
Answer: 3.54%
